Key:
Rattus norvegicus = test: Antiarrhythmic activity in aconitine-intoxicated iv dosed Ivanovas rat assessed as inhibition of ventricular dysfunction; format: functional, Heart
Procedure, shortened: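 Male Ivanovas rats (300–350 g) were anaesthetised with urethane 1.25 g/kg ip. Compound was given iv at 5 mg/kg 5 min before saphenous vein infusion of aconitine ([…], 0.1 ml/min). Lead II ECG was recorded every 30 s. Read-out was aconitine per 100 g causing ventricular extrasystoles, tachycardia and fibrillation versus untreated controls. Used 24 rats/compound; Student's t-test.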

Mus musculus = test: Antianxiety activity in ip dosed Albino mouse assessed as increase in locomotor activity after 30 mins relative to Diazepam; format: functional
[1] = Acute toxicity in rat; format: organism-based; conditions: in vivo

SMILES | LD100 increase (Rattus norvegicus) | Ratio (Mus musculus) | LD50 [1]
N#Cc1c(NC(=S)NC(=O)c2ccccc2)sc2c1CCCC2 | 84% | 10 | 175 mg/kg
COc1cccc(NC(=O)c2c(N)sc3c2CCCC3)c1 |  | 4 | 121 mg/kg
COc1cccc(-n2nnc3sc4c(c3c2=O)CCCC4)c1 | 75% | 4 | 124 mg/kg
N#Cc1c(N)sc2c1CCCC2 |  | 1 | 152 mg/kg
N#Cc1c(NC(=O)CCl)sc2c1CCCC2 | 73.1% | 3 | 194 mg/kg
COc1cccc(-n2c(=S)[nH]c3sc4c(c3c2=O)CCCC4)c1 | 76% | 3 | 210 mg/kg
COc1cccc(NC(=O)c2c(NC(=O)c3ccccc3)sc3c2CCCC3)c1 | 67.9% | 2 | 236 mg/kg
COc1cccc(NC(=O)c2c(NC(=O)/C=C/c3ccccc3)sc3c2CCCC3)c1 | 74.6% | 5 | 276 mg/kg
COc1cccc(-n2c(-c3ccccc3)nc3sc4c(c3c2=O)CCCC4)c1 | 70.1% | 5 | 136 mg/kg
COc1cccc(-n2c(/C=C/c3ccccc3)nc3sc4c(c3c2=O)CCCC4)c1 | 82% | 7 | 243 mg/kg
N#Cc1c(NC(=O)/C=C/c2ccccc2)sc2c1CCCC2 | 77.5% | 5 | 186 mg/kg
N=c1oc(-c2ccccc2)nc2sc3c(c12)CCCC3 | 68.15% | 3 | 224 mg/kg
N=c1oc(/C=C/c2ccccc2)nc2sc3c(c12)CCCC3 | 80.1% | 6 | 244 mg/kg
N#Cc1c(-n2c(O)csc2=N)sc2c1CCCC2 | 82.1% | 12 | 274 mg/kg
N#Cc1c(N2C(=O)C=CC2=O)sc2c1CCCC2 |  | 3 | 234 mg/kg
N=c1c2c3c(sc2nc(S)n1C(=O)c1ccccc1)CCCC3 | 84.3% | 5 | 221 mg/kg
N#Cc1c(/N=C/c2ccccc2)sc2c1CCCC2 | 73.6% | 2 | 246 mg/kg
N#Cc1c(N2C(=S)N=C(c3ccccc3)OC2c2ccccc2)sc2c1CCCC2 (centres undefined) | 84% | 16 | 297 mg/kg
O=C1CC2(CCCC2)CC(=O)N1CCCCN1CCN(c2ncccn2)CC1 [BUSPIRONE] |  |  | 113 mg/kg
CCN(CC)CC(=O)Nc1c(C)cccc1C [LIDOCAINE] | 65% |  | 
CCN(CC)CCNC(=O)c1ccc(N)cc1 [PROCAINAMIDE] | 65% |  | 
